Broadly, the pIC50 is −log10 of the IC50, conventionally taken in molar units. The low end stands for a large IC50, the high end for a small IC50.

pIC50: −log10 of the molar value. Calls of active or inactive are those of the source. No cut-off for these calls is given here.

Consider seven molecules from ChEMBL document CHEMBL5260843 (J Med Chem, 2019).

In assay [1] the test system is MGC-803. In words: Induction of p21 accumulation in human MGC-803 cells 0.03 to 3 uM incubated for 24 hrs by Western blot analysis. Format: functional, cell-based. The conditions noted are these: dose 0.03-3 µM. The gist of the method:
(§1)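 Cells in 6-well plates were exposed to compound for 24 h. MGC-803 were grown in DMEM and KYSE70 in RPMI 1640, both with 10% FBS at 37 °C and 5% CO2. Lysates were made in RIPA with protease inhibitors and quantified by BCA. 30 μg protein was run on 8% SDS-PAGE and blotted to nitrocellulose. Primary antibodies were applied overnight at 4 °C, then HRP secondaries, with ECL and film detection. GAPDH was the loading control. Run three times.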

Assay [2] has as its system MGC-803. In words: Induction of p27 accumulation in human MGC-803 cells 0.03 to 3 uM incubated for 24 hrs by Western blot analysis. It counts as functional, cell-based. Particulars: dose 0.03-3 µM. The gist of the method: as §1
(A western blot detects proteins with antibodies after separation by electrophoresis.)

Assay [3] has as its target Cullin-1 (Homo sapiens) (UniProt Q13616). In words: Inhibition of cullin1 neddylation in UBC/DCN1 overactivated human MGC-803 cells at 1 uM incubated for 24 hrs by Western blot analysis. Format: cell-based. The gist of the method: as §1
For assay [4], the target named is Cullin-4A (Homo sapiens) (UniProt Q13619). In words: Inhibition of cullin4A neddylation in UBC/DCN1 overactivated human MGC-803 cells at 1 uM incubated for 24 hrs by Western blot analysis. Format: cell-based. The gist of the method:
as §1

Assay [5] concerns MGC-803. In words: Inhibition of cullin2 neddylation in UBC/DCN1 overactivated human MGC-803 cells at 1 uM incubated for 24 hrs by Western blot analysis. Format: cell-based. Summed up:
as §1

The subject of assay [6] is MGC-803. Kind of assay: Inhibition of cullin3 neddylation in UBC/DCN1 overactivated human MGC-803 cells at 1 uM incubated for 24 hrs by Western blot analysis. It counts as cell-based. Summed up:
as §1

For assay [7], the target named is Cullin-4B (Homo sapiens) (UniProt Q13620). In words: Inhibition of cullin4B neddylation in UBC/DCN1 overactivated human MGC-803 cells at 1 uM incubated for 24 hrs by Western blot analysis. It counts as cell-based. The gist of the method: as §1
Sequence of Cullin-4B (Homo sapiens) (Q13620 whole entry): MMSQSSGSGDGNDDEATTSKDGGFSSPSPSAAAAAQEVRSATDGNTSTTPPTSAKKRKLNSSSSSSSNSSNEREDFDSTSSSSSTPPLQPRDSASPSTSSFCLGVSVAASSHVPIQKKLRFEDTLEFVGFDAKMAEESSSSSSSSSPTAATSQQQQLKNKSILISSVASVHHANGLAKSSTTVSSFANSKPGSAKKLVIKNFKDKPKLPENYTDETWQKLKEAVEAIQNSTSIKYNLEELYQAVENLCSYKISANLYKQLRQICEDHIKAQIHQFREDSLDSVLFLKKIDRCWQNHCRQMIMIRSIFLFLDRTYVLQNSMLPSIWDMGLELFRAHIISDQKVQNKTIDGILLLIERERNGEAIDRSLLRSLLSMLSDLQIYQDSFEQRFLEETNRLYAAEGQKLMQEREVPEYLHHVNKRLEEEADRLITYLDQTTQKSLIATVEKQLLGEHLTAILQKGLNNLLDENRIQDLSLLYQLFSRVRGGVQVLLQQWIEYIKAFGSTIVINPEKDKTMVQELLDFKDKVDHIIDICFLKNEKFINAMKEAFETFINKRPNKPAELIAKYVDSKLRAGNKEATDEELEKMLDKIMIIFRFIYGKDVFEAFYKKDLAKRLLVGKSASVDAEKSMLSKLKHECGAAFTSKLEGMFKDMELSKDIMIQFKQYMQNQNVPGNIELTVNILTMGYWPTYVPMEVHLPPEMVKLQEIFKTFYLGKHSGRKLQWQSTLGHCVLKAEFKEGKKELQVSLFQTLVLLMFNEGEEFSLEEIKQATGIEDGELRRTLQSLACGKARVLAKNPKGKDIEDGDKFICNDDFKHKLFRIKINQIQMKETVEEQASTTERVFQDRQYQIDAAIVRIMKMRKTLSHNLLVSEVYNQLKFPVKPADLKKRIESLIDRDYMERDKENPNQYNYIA
The test system of assay [8] is MGC-803. Kind of assay: Induction of NRF2 accumulation in human MGC-803 cells 0.03 to 3 uM incubated for 24 hrs by Western blot analysis. Format: functional, cell-based. Particulars: dose 0.03-3 µM. The gist of the method: as §1
Assay [9] concerns the target T1, Cullin-5 (Homo sapiens) (UniProt Q93034).
T1 sequence (whole entry): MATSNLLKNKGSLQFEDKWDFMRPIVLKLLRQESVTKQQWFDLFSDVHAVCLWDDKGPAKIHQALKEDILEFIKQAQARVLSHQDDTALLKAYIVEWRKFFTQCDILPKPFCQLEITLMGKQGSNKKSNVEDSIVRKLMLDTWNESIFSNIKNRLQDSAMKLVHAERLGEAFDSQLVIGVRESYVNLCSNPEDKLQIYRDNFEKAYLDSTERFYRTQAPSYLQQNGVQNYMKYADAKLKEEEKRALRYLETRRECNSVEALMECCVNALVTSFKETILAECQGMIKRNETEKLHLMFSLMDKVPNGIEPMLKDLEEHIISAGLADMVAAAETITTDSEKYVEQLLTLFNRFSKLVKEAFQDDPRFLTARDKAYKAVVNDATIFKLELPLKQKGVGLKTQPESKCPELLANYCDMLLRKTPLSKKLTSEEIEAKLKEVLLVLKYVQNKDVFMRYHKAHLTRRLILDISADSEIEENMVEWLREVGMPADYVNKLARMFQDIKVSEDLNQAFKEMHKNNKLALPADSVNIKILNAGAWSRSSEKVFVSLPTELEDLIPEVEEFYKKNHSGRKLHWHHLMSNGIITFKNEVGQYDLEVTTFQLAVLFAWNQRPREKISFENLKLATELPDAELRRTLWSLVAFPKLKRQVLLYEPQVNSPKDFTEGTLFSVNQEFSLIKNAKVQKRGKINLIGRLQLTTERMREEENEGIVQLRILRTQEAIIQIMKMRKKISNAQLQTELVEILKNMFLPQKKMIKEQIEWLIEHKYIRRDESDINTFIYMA
In words: Inhibition of cullin5 neddylation in UBC/DCN1 overactivated human MGC-803 cells at 1 uM incubated for 24 hrs by Western blot analysis. It counts as cell-based. Summed up: as §1

For assay [10], the system named is MGC-803. Kind of assay: Induction of ROS generation in human MGC-803 cells at 3 uM incubated for 24 hrs by DCFH-DA staining based flow cytometry analysis (reference value: 1.4%). Format: functional.
Assay [11] concerns the target Cullin-4B (Homo sapiens) (UniProt Q13620). In words: Inhibition of cullin4B neddylation in UBC/DCN1 overactivated human MGC-803 cells at 0.3 to 10 uM incubated for 24 hrs by Western blot analysis. Format: cell-based. The conditions noted are these: dose 0.3-10 µM. The gist of the method: as §1
The subject of assay [12] is MGC-803. Kind of assay: Induction of ROS generation in human MGC-803 cells at 1 uM incubated for 24 hrs by DCFH-DA staining based flow cytometry analysis (reference value: 1.4%). It counts as functional. (In general: A flow cytometer gives signals particle by particle.)
The target in assay [13] is T1, Cullin-5 (Homo sapiens). In words: Inhibition of cullin5 neddylation in UBC/DCN1 overactivated human MGC-803 cells at 0.3 to 10 uM incubated for 24 hrs by Western blot analysis. Particulars: dose 0.3-10 µM. Format: cell-based. The gist of the method:
as §1

Assay [14] has as its system MGC-803. In words: Induction of ROS generation in human MGC-803 cells at 0.3 uM incubated for 24 hrs by DCFH-DA staining based flow cytometry analysis (reference value: 1.4%). It counts as functional.
In assay [15] the target is Cullin-4A (Homo sapiens) (UniProt Q13619). In words: Inhibition of cullin4A neddylation in UBC/DCN1 overactivated human MGC-803 cells at 0.3 to 10 uM incubated for 24 hrs by Western blot analysis. It counts as cell-based. Particulars: dose 0.3-10 µM. The gist of the method: as §1
Sequence of Cullin-4A (Homo sapiens) (Q13619 whole entry, the tested form may be a part): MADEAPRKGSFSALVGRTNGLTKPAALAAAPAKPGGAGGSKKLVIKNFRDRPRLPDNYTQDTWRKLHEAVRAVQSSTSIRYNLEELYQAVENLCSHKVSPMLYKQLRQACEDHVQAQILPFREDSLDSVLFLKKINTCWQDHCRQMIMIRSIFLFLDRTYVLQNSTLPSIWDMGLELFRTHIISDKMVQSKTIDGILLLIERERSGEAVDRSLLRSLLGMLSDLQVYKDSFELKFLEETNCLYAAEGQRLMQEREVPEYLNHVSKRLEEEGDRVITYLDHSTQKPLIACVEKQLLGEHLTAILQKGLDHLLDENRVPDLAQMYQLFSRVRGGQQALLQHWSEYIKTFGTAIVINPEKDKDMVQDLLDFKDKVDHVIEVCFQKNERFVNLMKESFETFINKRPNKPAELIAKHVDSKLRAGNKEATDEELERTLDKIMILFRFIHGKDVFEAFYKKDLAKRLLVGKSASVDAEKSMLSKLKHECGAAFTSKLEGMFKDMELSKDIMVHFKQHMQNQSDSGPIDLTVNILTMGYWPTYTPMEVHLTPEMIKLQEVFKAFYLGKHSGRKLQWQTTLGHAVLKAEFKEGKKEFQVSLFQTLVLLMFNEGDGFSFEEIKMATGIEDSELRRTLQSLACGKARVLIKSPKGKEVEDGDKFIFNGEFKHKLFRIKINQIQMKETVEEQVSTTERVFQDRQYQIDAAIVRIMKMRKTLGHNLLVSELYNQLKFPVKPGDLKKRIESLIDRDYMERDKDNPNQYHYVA
Assay [16] addresses T2, DCN1-like protein 1/NEDD8-conjugating enzyme Ubc12 (Homo sapiens, UniProt Q96GG9). In words: Inhibition of GST-tagged DCN1 PONY domain (unknown origin)/human N-terminal acetylated UBC12 (1 to 12 residues) protein-protein interaction incubated for 1 hr by HTRF analysis. It counts as protein assay. For orientation: Time-resolved FRET reads energy transfer from a long-lived donor to a nearby acceptor.

The target in assay [17] is Cullin-1 (Homo sapiens) (UniProt Q13616). In words: Inhibition of cullin1 neddylation in UBC/DCN1 overactivated human MGC-803 cells at 0.3 to 10 uM incubated for 24 hrs by Western blot analysis. Format: cell-based. The conditions noted are these: dose 0.3-10 µM. Summed up: as §1
Sequence of Cullin-1 (Homo sapiens) (Q13616 whole entry): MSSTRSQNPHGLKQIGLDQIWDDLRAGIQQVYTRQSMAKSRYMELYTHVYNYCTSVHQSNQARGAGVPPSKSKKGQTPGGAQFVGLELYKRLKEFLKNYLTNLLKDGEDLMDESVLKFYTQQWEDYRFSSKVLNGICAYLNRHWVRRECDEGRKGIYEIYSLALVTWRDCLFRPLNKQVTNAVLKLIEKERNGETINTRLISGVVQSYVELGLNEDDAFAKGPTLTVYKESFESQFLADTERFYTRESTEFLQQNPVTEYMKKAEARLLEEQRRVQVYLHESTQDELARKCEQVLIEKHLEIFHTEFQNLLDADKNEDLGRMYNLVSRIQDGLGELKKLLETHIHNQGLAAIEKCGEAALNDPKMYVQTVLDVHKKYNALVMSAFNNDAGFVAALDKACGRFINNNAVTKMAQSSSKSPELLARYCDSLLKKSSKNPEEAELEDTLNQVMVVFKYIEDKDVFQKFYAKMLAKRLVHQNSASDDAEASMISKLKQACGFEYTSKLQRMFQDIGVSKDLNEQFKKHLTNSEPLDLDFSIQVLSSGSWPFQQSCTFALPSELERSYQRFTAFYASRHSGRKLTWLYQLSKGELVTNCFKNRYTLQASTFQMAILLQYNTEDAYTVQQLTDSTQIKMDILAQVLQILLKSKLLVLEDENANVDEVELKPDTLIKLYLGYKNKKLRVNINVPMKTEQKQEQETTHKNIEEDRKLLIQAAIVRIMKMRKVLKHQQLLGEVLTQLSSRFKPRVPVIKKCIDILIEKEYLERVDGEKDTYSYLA
In assay [18] the test system is MGC-803. In words: Inhibition of cullin2 neddylation in UBC/DCN1 overactivated human MGC-803 cells at 0.3 to 10 uM incubated for 24 hrs by Western blot analysis. It counts as cell-based. Particulars: dose 0.3-10 µM. The gist of the method: as §1
The test system of assay [19] is MGC-803. In words: Inhibition of cullin3 neddylation in UBC/DCN1 overactivated human MGC-803 cells at 0.3 to 10 uM incubated for 24 hrs by Western blot analysis. Format: cell-based. The conditions noted are these: dose 0.3-10 µM. Summed up:
as §1

Assay [20] relates to MGC-803. Kind of assay: Induction of ROS generation in human MGC-803 cells at 3 uM incubated for 24 hrs by DCFH-DA staining based flow cytometry analysis (reference value: 1.2%). Format: functional.
Assay [21] has as its system MGC-803. Kind of assay: Induction of ROS generation in human MGC-803 cells at 0.3 uM incubated for 24 hrs by DCFH-DA staining based flow cytometry analysis (reference value: 1.2%). It counts as functional.
The test system of assay [22] is MGC-803. Kind of assay: Induction of ROS generation in human MGC-803 cells at 1 uM incubated for 24 hrs by DCFH-DA staining based flow cytometry analysis (reference value: 1.2%). It counts as functional.
Assay [23] has as its system MGC-803. In words: Inhibition of cullin3 neddylation in UBC/DCN1 overactivated human MGC-803 cells incubated for 24 hrs by Western blot analysis. Format: cell-based. Summed up:
as §1

In assay [24] the test system is MGC-803. In words: Induction of NRF2 accumulation in human MGC-803 cells 0.01 to 10 uM incubated for 24 hrs by Western blot analysis. Format: functional, cell-based. The conditions noted are these: dose 0.01-10 µM. Summed up: as §1
The subject of assay [25] is MGC-803. In words: Induction of ROS generation in human MGC-803 cells at 1 uM incubated for 24 hrs by DCFH-DA staining based flow cytometry analysis (reference value: 2%). Format: functional.
Assay [26] concerns MGC-803. Kind of assay: Induction of ROS generation in human MGC-803 cells at 3 uM incubated for 24 hrs by DCFH-DA staining based flow cytometry analysis (reference value: 2%). Format: functional.
Assay [27] concerns MGC-803. In words: Induction of ROS generation in human MGC-803 cells at 0.3 uM incubated for 24 hrs by DCFH-DA staining based flow cytometry analysis (reference value: 2%). Format: functional.
Assay [28] deals with T2, DCN1-like protein 1/NEDD8-conjugating enzyme Ubc12. In words: Inhibition of biotinylated DCN1 PONY domain (unknown origin)/human N-terminal acetylated UBC12 (1 to 12 residues) protein-protein interaction incubated for 1 hr by TR-FRET analysis. Format: protein assay.

T2 sequence (Q96GG9 whole entry, the tested form may be a part): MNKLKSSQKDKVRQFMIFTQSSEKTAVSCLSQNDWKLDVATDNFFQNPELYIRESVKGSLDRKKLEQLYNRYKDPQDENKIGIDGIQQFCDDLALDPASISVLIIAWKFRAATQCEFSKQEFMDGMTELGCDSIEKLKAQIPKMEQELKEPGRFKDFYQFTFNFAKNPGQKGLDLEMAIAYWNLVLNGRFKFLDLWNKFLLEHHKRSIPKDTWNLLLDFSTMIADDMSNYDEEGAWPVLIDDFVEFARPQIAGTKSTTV
T2 sequence (P61081 whole entry, further chain, the tested form may be a part): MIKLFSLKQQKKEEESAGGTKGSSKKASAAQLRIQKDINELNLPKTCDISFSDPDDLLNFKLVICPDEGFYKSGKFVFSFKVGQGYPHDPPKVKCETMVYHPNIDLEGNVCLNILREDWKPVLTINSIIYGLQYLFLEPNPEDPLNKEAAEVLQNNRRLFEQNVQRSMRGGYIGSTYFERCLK

As for `NS(=O)(=O)OC[C@@H]1C[C@@H](n2ccc3c(N[C@H]4CCc5ccccc54)ncnc32)C[C@@H]1O`, the result in assay [1], in [2] and in [8] was Active. The inhibition entry in assay [3], in [4], in assay [5], in assay [6], in assay [7] and in [9] was “Active” throughout.
With `CCCCCc1c(C)nc2nc(SCc3ccc(Cl)cc3)nn2c1Sc1nnnn1CCN(C)C.Cl`, the Activity came to 0.7% in assay [10], 2.6% in assay [12] and 2.5% in [14]. The inhibition result in [11], in assay [13], in assay [15], in assay [17], in assay [18] and in assay [19] was “inactive” in each case. Further, the pIC50 in [16] is less than 4.30.
With `CCC(=O)N[C@@H](Cc1nc2ccc(C(C)C)cc2s1)C(=O)N[C@H](CNC(=O)CCN1CCOCC1)C1CCCCC1`, the inhibition entry in assay [11], in assay [13], in assay [15], in [17] and in [18] was “inactive” each time. Also, the values for the Activity in assay [20], in assay [21] and in assay [22] were 1.3%, 1.3% and 0.7%, respectively. For the same molecule, the inhibition entry in assay [23] was “Dose-Dependent Effect”. Further, the outcome in [24] was Active.
In the case of `CCCCN1CCC(N(Cc2ccccc2)C(=O)Nc2ccc(Cl)c(Cl)c2)CC1`, the values for the Activity in assay [25], in assay [26] and in assay [27] were 0.5%, 0.2% and 0.7%, respectively. In [28], this molecule showed a pIC50 of 7.22.
In assay [16], `CN(C)CCn1nnnc1Sc1cc(-c2ccccc2)nc2ncnn12` had a pIC50 of 6.89.
The same measure, in the same setting: under `Cc1cc(Sc2nnnn2CCN(C)C)n2nc(SC(C)C)nc2n1` stands 6.57; under `CCc1cc(Sc2nnnn2CCN(C)C)n2ncnc2n1`, 6.15.
